{"source": "ChEMBL document CHEMBL1255448", "about": "“The 6-aminoquinolone WC5 inhibits human cytomegalovirus replication at an early stage by interfering with the transactivating activity of viral immediate-early 2 protein” (Antimicrob Agents Chemother, 2010)", "key": {"Human betaherpesvirus 5 [1]": {"test_system": "Human betaherpesvirus 5", "test": "Antiviral activity against 0.1 MOI human cytomegalovirus AD169 infected in human HFF assessed as inhibition of early phase UL54 mRNA expression after 16 hrs by RT-PCR analysis"}, "Human betaherpesvirus 5 [2]": {"test_system": "Human betaherpesvirus 5", "test": "Antiviral activity against 0.1 MOI human cytomegalovirus AD169 infected in human HFF assessed as inhibition of immediate early phase UL123 mRNA expression after 16 hrs by RT-PCR analysis", "type": "functional, organism-based", "summary_of_the_method": "(§1)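 HFF seeded at 6×10^5 per well, infected with AD169 at MOI 0.1 PFU/cell, then given 50 µM drug or 0.2% DMSO. ActD 5 µg/ml, CHX 75 µg/ml and FOS 750 µM served as IE, E and L transcription controls. Total RNA was taken at 16 and 48 h p.i.; 1 µg was reverse-transcribed with random hexamers and MuLV RT. PCR used UL122/UL123 (IE), UL54/UL84 (E) and UL55/UL75 (L) primers with a β-actin control, and products were read on ethidium bromide agarose gels.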"}, "Human betaherpesvirus 5 [3]": {"test_system": "Human betaherpesvirus 5", "test": "Antiviral activity against 0.1 MOI human cytomegalovirus AD169 infected in human HFF assessed as inhibition of immediate early phase P72 protein expression after 24 hrs by Western blot analysis", "type": "functional, organism-based", "summary_of_the_method": "(§2)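 HFF infected with HCMV AD169 at MOI 0.1 PFU/cell, treated with 50 µM compound or 0.2% DMSO. ActD 5 µg/ml, CHX 75 µg/ml and FOS 750 µM served as controls. Harvests at 24, 48 and 72 h p.i. were lysed in NP-40 buffer, then SDS-PAGE and PVDF blotting. Probes were anti-IE1/IE2 (p72/p86) MAb or anti-UL55, then HRP secondary and ECL. β-actin reprobe was the internal control.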"}, "Human betaherpesvirus 5 [4]": {"test_system": "Human betaherpesvirus 5", "test": "Antiviral activity against 0.5 MOI human cytomegalovirus AD169 infected in human U373-MG cells expressing UL54-EGFP reporter assessed as inhibition of EGFP expression after 48 hrs of infection by confocal fluorescence microscopy", "type": "functional, organism-based", "conditions": "U-373MG ATCC", "summary_of_the_method": "(§3)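 Stable U373-MG reporter cells were seeded on coverslips at 3×10^5 per well and infected with AD169 at MOI 0.1 or 0.5. They were then treated with 50 µM drug, 5 µM fomivirsen (also given 1 h before and during infection) or 0.2% DMSO. At 48 h p.i. cells were fixed in 4% paraformaldehyde for 15 min, and EGFP-positive cells were counted by confocal microscopy at 20×.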"}, "Human betaherpesvirus 5 [5]": {"test_system": "Human betaherpesvirus 5", "test": "Antiviral activity against 0.1 MOI human cytomegalovirus AD169 infected in human U373-MG cells expressing UL54-EGFP reporter assessed as inhibition of EGFP expression after 48 hrs of infection by confocal fluorescence microscopy", "type": "functional, organism-based", "conditions": "U-373MG ATCC", "summary_of_the_method": "as §3"}, "Human betaherpesvirus 5 [6]": {"test_system": "Human betaherpesvirus 5", "test": "Antiviral activity against 0.1 MOI human cytomegalovirus AD169 infected in human U373-MG cells expressing UL112/113-EGFP reporter assessed as inhibition of EGFP expression after 48 hrs of infection by confocal fluorescence microscopy", "type": "functional, organism-based", "conditions": "U-373MG ATCC", "summary_of_the_method": "as §3"}, "Human betaherpesvirus 5 [7]": {"test_system": "Human betaherpesvirus 5", "test": "Antiviral activity against 0.1 MOI human cytomegalovirus AD169 infected in human HFF assessed as virus yield reduction by yield reduction assay", "type": "functional, organism-based", "conditions": "Human betaherpesvirus 5, AD169"}, "Human betaherpesvirus 5 [8]": {"test_system": "Human betaherpesvirus 5", "test": "Antiviral activity against 0.1 MOI human cytomegalovirus AD169 infected in human HFF assessed as inhibition of early phase UL84 mRNA expression after 16 hrs by RT-PCR analysis"}, "Human betaherpesvirus 5 [9]": {"test_system": "Human betaherpesvirus 5", "test": "Antiviral activity against human cytomegalovirus AD169 in human HFF assessed as reduction of viral entry into fibroblast after 2 hrs at 37 degC", "conditions": "Human betaherpesvirus 5, AD169, 2 h"}, "Human betaherpesvirus 5 [10]": {"test_system": "Human betaherpesvirus 5", "test": "Antiviral activity against 0.1 MOI human cytomegalovirus AD169 infected in human HFF assessed as inhibition of immediate early phase UL122 mRNA expression after 16 hrs by RT-PCR analysis", "type": "functional, organism-based", "summary_of_the_method": "as §1"}, "Human betaherpesvirus 5 [11]": {"test_system": "Human betaherpesvirus 5", "test": "Antiviral activity against human cytomegalovirus AD169 infected in human HFF assessed as virus yield reduction", "type": "functional, organism-based", "conditions": "Human betaherpesvirus 5, AD169"}, "Human betaherpesvirus 5 [12]": {"test_system": "Human betaherpesvirus 5", "test": "Antiviral activity against human cytomegalovirus AD169 infected in human HFF assessed as inhibition of plaque formation by plaque reduction assay", "type": "functional, organism-based", "conditions": "Human betaherpesvirus 5, AD169", "summary_of_the_method": "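Plaque reduction against AD169 in HFF. EC50 is the concentration giving 50% inhibition of plaque formation, reported as mean ± SD of at least three independent experiments run in duplicate.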"}, "[13]": {"test": "Inhibition of human cytomegalovirus DNA polymerase catalytic subunit UL54 assessed as incorporation of [3H]dTTP", "design": "species or system Human betaherpesvirus 5", "summary_of_the_method": "(§4)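 Filter-based assay with purified baculovirus-expressed UL54 catalytic subunit, alone or with UL44 accessory subunit. Incorporation of [3H]dTTP into poly(dA)-oligo(dT)12-18 template-primer was measured across serial compound dilutions, with FOS as control. Means ± standard deviations from four independent experiments.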"}, "[14]": {"test": "Selectivity index, ratio of CC50 for human HFF to EC50 for human cytomegalovirus AD169", "summary_of_the_method": "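Selectivity index is CC50 from the HFF MTT assay divided by EC50 from the AD169 plaque reduction assay in HFF.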"}, "Human betaherpesvirus 5 [15]": {"test_system": "Human betaherpesvirus 5", "test": "Antiviral activity against human cytomegalovirus AD169 in human HFF assessed as reduction of viral attachment to fibroblast at 4 degC", "type": "functional, organism-based", "summary_of_the_method": "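Prechilled HFF monolayers received 100 PFU AD169 together with graded compound or heparin control for 2 or 4 h at 4°C. Cells were washed with cold PBS, overlaid with compound-free 0.6% methylcellulose medium and kept 10 days at 37°C. Plaques were stained with crystal violet and counted. Three experiments were run in duplicate; mean ± SD.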"}, "Human betaherpesvirus 5 [16]": {"test_system": "Human betaherpesvirus 5", "test": "Antiviral activity against 1 MOI human cytomegalovirus AD169 infected in human HFF assessed as inhibition of viral replication up to 30 hrs post infection"}, "Human betaherpesvirus 5 [17]": {"test_system": "Human betaherpesvirus 5", "test": "Antiviral activity against 0.1 MOI human cytomegalovirus AD169 infected in human cells expressing UL112/113-EGFP reporter assessed as inhibition of IE2 transactivating activity after 48 hrs of infection by confocal fluorescence microscopy"}, "[18]": {"test": "Inhibition of human cytomegalovirus DNA polymerase catalytic subunit UL54/UL44 assessed as incorporation of [3H]dTTP", "design": "species or system Human betaherpesvirus 5", "summary_of_the_method": "as §4"}, "Human betaherpesvirus 5 [19]": {"test_system": "Human betaherpesvirus 5", "test": "Antiviral activity against 0.01 MOI human cytomegalovirus AD169 infected in human HFF assessed as virus yield reduction by yield reduction assay", "type": "functional, organism-based", "conditions": "Human betaherpesvirus 5, AD169"}, "Human betaherpesvirus 5 [20]": {"test_system": "Human betaherpesvirus 5", "test": "Antiviral activity against 0.1 MOI human cytomegalovirus AD169 infected in human HFF assessed as inhibition of late phase UL55 protein expression after 72 hrs of infection by Western blot analysis", "type": "functional, organism-based", "summary_of_the_method": "as §2"}, "Human betaherpesvirus 5 [21]": {"test_system": "Human betaherpesvirus 5", "test": "Antiviral activity against 0.1 MOI human cytomegalovirus AD169 infected in human HFF assessed as inhibition of immediate early phase P86 protein expression after 24 hrs by Western blot analysis", "type": "functional, organism-based", "summary_of_the_method": "as §2"}, "Human betaherpesvirus 5 [22]": {"test_system": "Human betaherpesvirus 5", "test": "Antiviral activity against 0.1 MOI human cytomegalovirus AD169 infected in human cells expressing UL54-EGFP reporter assessed as inhibition of IE2 transactivating activity after 48 hrs of infection by confocal fluorescence microscopy"}, "Human betaherpesvirus 5 [23]": {"test_system": "Human betaherpesvirus 5", "test": "Antiviral activity against 1 MOI human cytomegalovirus AD169 infected in human HFF assessed as virus yield reduction by yield reduction assay", "type": "functional, organism-based", "conditions": "Human betaherpesvirus 5, AD169"}, "Human betaherpesvirus 5 [24]": {"test_system": "Human betaherpesvirus 5", "test": "Antiviral activity against 0.5 MOI human cytomegalovirus AD169 infected in human U373-MG cells expressing UL112/113-EGFP reporter assessed as inhibition of EGFP expression after 48 hrs of infection by confocal fluorescence microscopy", "type": "functional, organism-based", "conditions": "U-373MG ATCC", "summary_of_the_method": "as §3"}}, "note": "The source made the active and inactive calls. No cut-off for these calls is given here.", "data": [{"smiles": "Nc1cc2c(=O)c(C(=O)O)cn(C3CC3)c2cc1N1CCN(c2ccccn2)CC1", "values": [{"measurement": "inhibition", "setting": "Human betaherpesvirus 5 [1]", "value": "Active"}, {"measurement": "inhibition", "setting": "Human betaherpesvirus 5 [2]", "value": "inactive"}, {"measurement": "inhibition", "setting": "Human betaherpesvirus 5 [3]", "value": "inactive"}, {"measurement": "inhibition", "setting": "Human betaherpesvirus 5 [4]", "value": "Active"}, {"measurement": "inhibition", "setting": "Human betaherpesvirus 5 [5]", "value": "Active"}, {"measurement": "inhibition", "setting": "Human betaherpesvirus 5 [6]", "value": "Active"}, {"measurement": "EC90", "setting": "Human betaherpesvirus 5 [7]", "value": 34.7, "unit": "µM"}, {"measurement": "inhibition", "setting": "Human betaherpesvirus 5 [8]", "value": "Active"}, {"measurement": "EC50", "setting": "Human betaherpesvirus 5 [9]", "value": "> 25", "unit": "µM"}, {"measurement": "inhibition", "setting": "Human betaherpesvirus 5 [10]", "value": "inactive"}, {"measurement": "EC50", "setting": "Human betaherpesvirus 5 [11]", "value": 8.6, "unit": "µM"}, {"measurement": "EC50", "setting": "Human betaherpesvirus 5 [12]", "value": 0.9, "unit": "µM"}, {"measurement": "IC50", "setting": "[13]", "value": "> 100", "unit": "µM"}, {"measurement": "Selectivity Index", "setting": "[14]", "value": 479}, {"measurement": "Activity", "setting": "Human betaherpesvirus 5 [15]", "value": "inactive"}, {"measurement": "Activity", "setting": "Human betaherpesvirus 5 [16]", "value": "Active"}, {"measurement": "inhibition", "setting": "Human betaherpesvirus 5 [17]", "value": "Active"}, {"measurement": "IC50", "setting": "[18]", "value": "> 100", "unit": "µM"}, {"measurement": "EC90", "setting": "Human betaherpesvirus 5 [19]", "value": 8.5, "unit": "µM"}, {"measurement": "inhibition", "setting": "Human betaherpesvirus 5 [20]", "value": "Active"}, {"measurement": "inhibition", "setting": "Human betaherpesvirus 5 [21]", "value": "inactive"}, {"measurement": "inhibition", "setting": "Human betaherpesvirus 5 [22]", "value": "Active"}, {"measurement": "EC90", "setting": "Human betaherpesvirus 5 [23]", "value": 51.9, "unit": "µM"}, {"measurement": "inhibition", "setting": "Human betaherpesvirus 5 [24]", "value": "Active"}]}]}
